experiment: Toxicity liver stage against HepG2, at 10uM; assay type: cell-based; design: test concentration 10 uM, cell line HepG2-A16-CD81EGFP; conditions: human, HepG2-A16-CD81EGFP cells; read-out: INHIBITION
Method in brief: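 Uninfected HepG2-A16-CD81EGFP cells, 3 × 10^3 per well, 1536-well, plated on prespotted compound at 10 μM final, parasite-free screening media added to match infected plates; puromycin 10 μM positive, DMSO 0.5% negative; run in parallel with 48 h PbLuc assay at 37 °C, 5% CO2; viability by CellTiter-Glo luminescence, normalized to controls.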

**Q.** For `Cc1cccc2c1nc1n2[C@@H](CNC(=O)C2CCOCC2)COC1`, which cytotoxicity at 10 µM is on record?
**A.** Its cytotoxicity at 10 µM is -1.47%.

**Q.** For `CCCC(O)CN1CC(C)(C)CN(C(=O)c2ccc(SC)cc2)CC1=O` (stereo unspecified), which cytotoxicity at 10 µM is on record?
**A.** Its cytotoxicity at 10 µM is -4%.

**Q.** For `CCS(=O)(=O)N1CCC(OC)c2ccccc2N(CC(=O)NC)C(=O)C1` (stereo unspecified), which cytotoxicity at 10 µM is on record?
**A.** Its cytotoxicity at 10 µM is -1.42%.

**Q.** With `CC(C)C[C@H](NC(=O)N1CCC(Cc2ccccc2)CC1)C(=O)O` as the compound, how does the cytotoxicity at 10 µM read?
**A.** Its cytotoxicity at 10 µM is -4.13%.

**Q.** Which cytotoxicity at 10 µM does the source give for `Cc1nn(C2CCS(=O)(=O)C2)c(O)c1Cc1ccc(Br)cc1` (stereo unspecified) here?
**A.** Its cytotoxicity at 10 µM is -41.6%.

**Q.** Which cytotoxicity at 10 µM does the source give for `COc1ccc(N2CCN(C(=O)c3nc(Cl)sc3C(C)C)CC2)cc1` here?
**A.** Its cytotoxicity at 10 µM is 3.17%.

**Q.** Which cytotoxicity at 10 µM does the source give for `Cc1noc(C2CN(CC(=O)NCC3CCCO3)C2)n1` (stereo unspecified) here?
**A.** Its cytotoxicity at 10 µM is -2.56%.

**Q.** With `O=C(c1ccsc1)N1CC(c2nc(-c3ccc[nH]c3=O)no2)C1` as the compound, how does the cytotoxicity at 10 µM read?
**A.** The cytotoxicity at 10 µM was -7.39%.

**Q.** For `COC1(CNC(=O)c2ccc(Cl)c(Cl)c2)CCSC1` (stereo unspecified), which cytotoxicity at 10 µM is on record?
**A.** Its cytotoxicity at 10 µM is 2.05%.

**Q.** Which cytotoxicity at 10 µM does the source give for `Cc1cccc(N(C)Cc2cc(=O)n3oc(C)cc3n2)c1` here?
**A.** The cytotoxicity at 10 µM was 0.14%.

**Q.** With `CC(=O)N1CCC(c2nccnc2-c2ccc(F)cc2)CC1` as the compound, how does the cytotoxicity at 10 µM read?
**A.** Its cytotoxicity at 10 µM is -2.22%.

**Q.** For `Cc1nc(Cn2cnc3c(c(Br)nn3C)c2=O)cs1`, which cytotoxicity at 10 µM is on record?
**A.** Its cytotoxicity at 10 µM is 8.84%.

**Q.** Which cytotoxicity at 10 µM does the source give for `Cc1cc(NC(=O)N2CCN(C)CC2C)n(Cc2ccccc2)n1` (stereo unspecified) here?
**A.** Its cytotoxicity at 10 µM is 11.4%.

**Q.** Which cytotoxicity at 10 µM does the source give for `Cc1cc(C)n(C2CCCN(C(=O)CN(C)c3cnccn3)C2)n1` (stereo unspecified) here?
**A.** Its cytotoxicity at 10 µM is 3.36%.

**Q.** With `CCCn1nnnc1COC(=O)C1Cc2cc(Cl)ccc2O1` (stereo unspecified) as the compound, how does the cytotoxicity at 10 µM read?
**A.** Its cytotoxicity at 10 µM is -5.68%.

**Q.** With `Cc1ccc(CNC(=O)NCc2nccn2C)c(OC(C)(C)C)c1` as the compound, how does the cytotoxicity at 10 µM read?
**A.** The cytotoxicity at 10 µM was 2.66%.

**Q.** For `Cn1c(C2CC2)nc2c1CCN(Cc1nc3ccccc3s1)C2`, which cytotoxicity at 10 µM is on record?
**A.** The cytotoxicity at 10 µM was -4.69%.

**Q.** Which cytotoxicity at 10 µM does the source give for `COCCSCC(=O)NCc1ccc(N(C)C)nc1` here?
**A.** The cytotoxicity at 10 µM was 9.15%.

**Q.** With `Cc1oncc1C(=O)NCC(c1ccccc1Cl)N1CCOCC1` (stereo unspecified) as the compound, how does the cytotoxicity at 10 µM read?
**A.** Its cytotoxicity at 10 µM is 10.7%.

**Q.** For `COCCn1nc(C(=O)N(C)Cc2ccc3ccccc3c2)ccc1=O`, which cytotoxicity at 10 µM is on record?
**A.** Its cytotoxicity at 10 µM is -131%.

**Q.** For `Cc1nc(C)n(CC2CCCN2CC(=O)NCCc2cccs2)n1` (stereo unspecified), which cytotoxicity at 10 µM is on record?
**A.** The cytotoxicity at 10 µM was -0.749%.

**Q.** For `O=C(NCCCn1ccnc1)Nc1ccn(CCc2ccccn2)n1`, which cytotoxicity at 10 µM is on record?
**A.** The cytotoxicity at 10 µM was -0.386%.

**Q.** For `CCc1nc(C2CCCN(c3nccc(C)n3)C2)no1` (stereo unspecified), which cytotoxicity at 10 µM is on record?
**A.** The cytotoxicity at 10 µM was -2.69%.

**Q.** With `COc1cccc(CNC(C)c2ccc(-n3ccnc3)cc2)c1O` (stereo unspecified) as the compound, how does the cytotoxicity at 10 µM read?
**A.** The cytotoxicity at 10 µM was -47.4%.

**Q.** With `CN(Cc1cc2c(cc1OC(F)F)OCO2)Cc1nccn1C` as the compound, how does the cytotoxicity at 10 µM read?
**A.** Its cytotoxicity at 10 µM is -1.21%.

**Q.** For `CC(C)(C)c1ccc(C2(C(=O)NCCCS(C)(=O)=O)CC2)cc1`, which cytotoxicity at 10 µM is on record?
**A.** The cytotoxicity at 10 µM was -12.6%.

**Q.** With `COc1ccc(CNC(=O)C2(C#N)CCCC2)cc1` as the compound, how does the cytotoxicity at 10 µM read?
**A.** Its cytotoxicity at 10 µM is -17.7%.

**Q.** For `COc1ccc(C2CCCCCN2S(=O)(=O)N(C)C)cc1` (stereo unspecified), which cytotoxicity at 10 µM is on record?
**A.** Its cytotoxicity at 10 µM is -9.87%.

**Q.** Which cytotoxicity at 10 µM does the source give for `O=C(c1ccc[nH]1)N1CCc2nnc(Cn3cccn3)n2CC1` here?
**A.** The cytotoxicity at 10 µM was 5.62%.

**Q.** For `Cc1ncccc1NC(=O)[C@@H]1CCO[C@@H]2CCN(c3ccncn3)C[C@H]21`, which cytotoxicity at 10 µM is on record?
**A.** Its cytotoxicity at 10 µM is 5.59%.

**Q.** For `COc1ccc2c(C)c(C(=O)NCCCc3csc(N)n3)oc2c1`, which cytotoxicity at 10 µM is on record?
**A.** The cytotoxicity at 10 µM was 2.58%.

**Q.** For `O=C(Nc1ccc(F)c(Cl)c1)N1CCCN([C@H]2COC[C@@H]2O)CC1`, which cytotoxicity at 10 µM is on record?
**A.** The cytotoxicity at 10 µM was -40.7%.

**Q.** With `CCc1cc(N(C)CCc2noc(C)n2)nc(N2CCOCC2)n1` as the compound, how does the cytotoxicity at 10 µM read?
**A.** Its cytotoxicity at 10 µM is 4.12%.

**Q.** With `COCCC1(CO)CCCN(C(=O)c2cccnc2OC)C1` (stereo unspecified) as the compound, how does the cytotoxicity at 10 µM read?
**A.** The cytotoxicity at 10 µM was -47.8%.

**Q.** Which cytotoxicity at 10 µM does the source give for `CC(C)Oc1cccc(C(=O)C2CCCN(C(=O)c3ncn[nH]3)C2)c1` (stereo unspecified) here?
**A.** The cytotoxicity at 10 µM was -7.53%.

**Q.** For `NC(=O)c1ccc(S(=O)(=O)NC(=O)COc2ccc3c(c2)CCC3)cc1`, which cytotoxicity at 10 µM is on record?
**A.** The cytotoxicity at 10 µM was -2.27%.

**Q.** With `CC(C)N1CCN(C(=O)Nc2cnn(CC(N)=O)c2)CC1` as the compound, how does the cytotoxicity at 10 µM read?
**A.** The cytotoxicity at 10 µM was -12.2%.

**Q.** For `Cc1cccc(C(=O)NC(CN2CCCC2=O)c2ccccc2)n1` (stereo unspecified), which cytotoxicity at 10 µM is on record?
**A.** Its cytotoxicity at 10 µM is -9.16%.

**Q.** With `CN(CC(=O)N1CCCC1Cn1cccn1)c1cnccn1` (stereo unspecified) as the compound, how does the cytotoxicity at 10 µM read?
**A.** The cytotoxicity at 10 µM was -5.1%.

**Q.** Which cytotoxicity at 10 µM does the source give for `O=C(NS(=O)(=O)c1ccc2c(c1)OCCO2)c1ccc(Br)cc1F` here?
**A.** Its cytotoxicity at 10 µM is 0.553%.

**Q.** Which cytotoxicity at 10 µM does the source give for `Cc1nc(CN2CCOC(CNc3cccnn3)C2)oc1C` (stereo unspecified) here?
**A.** The cytotoxicity at 10 µM was -7.94%.

**Q.** With `COC(=O)c1cccn1C1CCN(CC(=O)NC2CCCCC2)CC1` as the compound, how does the cytotoxicity at 10 µM read?
**A.** The cytotoxicity at 10 µM was -8.21%.

**Q.** For `O=C(c1cccnc1N1CCN(CCO)CC1)N1CCCC1`, which cytotoxicity at 10 µM is on record?
**A.** The cytotoxicity at 10 µM was -1.32%.

**Q.** For `CC(C)OCCCN(Cc1ccncc1)Cc1cccc(F)c1`, which cytotoxicity at 10 µM is on record?
**A.** Its cytotoxicity at 10 µM is -15.6%.

**Q.** For `Cc1nc(C)c(C(C)NCc2cnc(N3CCOCC3)nc2)s1` (stereo unspecified), which cytotoxicity at 10 µM is on record?
**A.** Its cytotoxicity at 10 µM is -4.76%.

**Q.** Which cytotoxicity at 10 µM does the source give for `COCCN1CCN(C=C2NN=C(c3occc3C)O2)CC1` here?
**A.** The cytotoxicity at 10 µM was -49.4%.
